Assay results collected from several papers.
Lines come from different studies, so protocols differ.
Target: Misshapen-like kinase 1 (MINK1, Homo sapiens, UniProt Q8N4C8)

SMILES	read-out	method	tested at	remaining binding [%]
COc1cnc(Nc2cccc(S(N)(=O)=O)c2)nc1N1CCN(c2ccccc2)C(=O)C1	binding	competition with immobilised ligand	1 µM	78
COc1ncc2cc3ccccc3nc2c1C#N	cell-free assay	competition with immobilised ligand	5 µM	99
c1cnn2ncc(-c3ccnc(N4CCC45COC5)n3)c2c1	binding	–	1 µM	68
C[C@H](c1cccc(C#N)c1)n1cc(Cl)cc(C(N)=O)c1=N	cell-free assay	competition with immobilised ligand	1 µM	88
N[C@@H]1CCN(c2nccc(-c3cnn4ncccc34)n2)C1	binding	–	1 µM	96
Cc1cnc(Nc2ccc(C(=O)N3CCC(N4CCCC4)CC3)cc2)nc1-c1cc2ccccc2s1	binding	competition with immobilised ligand	1 µM	40
O=C(Nc1c[nH]nc1C(=O)NC1CCNCC1)c1cc(F)cc(F)c1	binding	competition with immobilised ligand	1 µM	93
CN(c1nccc(-c2cnn3ncccc23)n1)C1CC1	binding	–	1 µM	100
CNCc1ccccc1-c1csc([C@H](C)Nc2nc(C)nc3cc(OC)c(OC)cc23)c1	cell-free assay	competition with immobilised ligand	1 µM	88
O=C(NCCCN1CCOCC1)c1ccc(Nc2ncc(Cl)c(-c3ccc(Cl)s3)n2)cc1	binding	competition with immobilised ligand	1 µM	20
CC1CCCN1c1nccc(-c2cnn3ncccc23)n1 (stereo not shown)	binding	–	1 µM	90
C=CC(=O)N1CCC(C(=O)NCC(=O)N2CCN(c3nc(-c4cnc(N)nc4C(F)F)nc(N4CCOCC4)n3)CC2)CC1	binding	competition with immobilised ligand	1 µM	99
O=C(NC[C@@H]1[C@H]2CN(C(=O)OCc3cc(C(F)(F)F)cc(C(F)(F)F)c3)C[C@@H]12)c1ccc2[nH]nnc2c1	cell-free assay	competition with immobilised ligand	1 µM	72
O=C(c1ccc(Nc2ncc(Cl)c(-c3ccc(Cl)s3)n2)cc1)N1CCC(N2CCCC2)CC1	binding	competition with immobilised ligand	1 µM	17
CC(C)(O)c1cncc(-c2nc3ccc(F)cc3n2C2CC2)c1	cell-free assay	competition with immobilised ligand	1 µM	100
C[C@H]1CCN(c2nccc(-c3cnn4ncccc34)n2)C1	binding	–	1 µM	71
CSc1cccnc1N1CCN(Cc2nc3ccccc3[nH]2)CC1	cell-free assay	competition with immobilised ligand	1 µM	89
CN(CCCC(F)(F)F)c1nccc(-c2cnn3ncccc23)n1	binding	–	1 µM	100
CN(C)C(=O)Cn1cc(-c2nc([C@@](C)(c3ccc(-c4cnc(N)nc4)cc3)C3CC3)no2)cn1	cell-free assay	competition with immobilised ligand	1 µM	85
CNC(=O)[C@@H]1CC[C@@H](n2c(-c3ccc4cnccc4c3)nc3ccc(C(=O)NCc4cccc(C(N)=O)c4)cc32)C1	binding	competition with immobilised ligand	1 µM	94
CN(C)c1ncc(F)c(-c2cnn3ncccc23)n1	binding	–	1 µM	80
FC(F)(F)c1ccc2c(c1)nc(-c1cccnc1)n2C1CC1	cell-free assay	competition with immobilised ligand	1 µM	100
